Experimental data reported in ChEMBL document CHEMBL1129690, “Design, synthesis, and structure-activity relationship studies of novel 1-[(1-acyl-4-piperidyl)methyl]-1H-2- methylimidazo[4,5-c]pyridine derivatives as potent, orally active platelet-activating factor antagonists” (J Med Chem, 1996).
pIC50: −log10 of the molar value.

Key:
Canis familiaris [1] = assay: Inhibition of PAF-induced platelet aggregation in whole blood obtained after 4 hr from dog injected with an intravenous dose of 1 mg/Kg of compound; format: functional, Canis lupus familiaris
How it was run: (§1)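 Male Beagle dogs (8-12 kg) dosed once at 1 mg/kg iv. Venous blood drawn before dosing and at 4 and 6 h, anticoagulated with 3.8% citrate (1:9) and diluted 1:1 in saline.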

Mus musculus [2] = assay: Dosage required to inhibit PAF-induced mortality in mice by 50% through intravenous route; format: functional; settings: read-out: ID50 (the source's name)
How it was run: (§2)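 Male Swiss mice, 22-26 g, groups of 10. Test article given iv (10 mL/kg, saline vehicle) 5 min before, or po (20 mL/kg, 1% Tween 80) 60 min before, tail-vein C-18-PAF 100 µg/kg plus propranolol 1 mg/kg. Mortality scored 2 h after PAF; % inhibition vs vehicle controls. ID50 by linear regression, ≥4 points.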

Mus musculus [3] = assay: Dosage required to inhibit PAF-induced mortality in mice by 50% through oral administration; format: functional; settings: read-out: ID50 (the source's name); how it was run: as §2
Oryctolagus cuniculus = species: Oryctolagus cuniculus; assay: Concentration required to inhibit PAF-induced maximum platelet aggregation in rabbit platelet-rich plasma; format: functional
How it was run: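 PRP prepared by centrifugation at 250g, 10 min, 4 °C, and diluted with platelet-poor plasma (3000g, 10 min) to 3.5 × 10⁵ platelets/mm³. Aggregation triggered by C-18-PAF at 1.5 × 10^-8 M and read on a dual-channel aggregometer. IC50 from linear regression of at least four points, each the mean of one to three independent experiments.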

Rattus norvegicus = assay: Dose required to reduce the lowering of the arterial blood pressure caused by PAF by 50% after intravenous administration in rats; format: functional; settings: read-out: ID50 (the source's name)
How it was run: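 Rats with both femoral veins catheterized, one for test compound and one for PAF (0.5 µg/kg). Compound given iv in saline (1 mL/kg) 3 min before PAF. Blood pressure monitored; % inhibition of hypotension calculated versus controls. ID50 from linear regression of at least four doses, each the mean of two or more independent experiments.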

Mus musculus [4] = assay: Percentage of inhibition by the compound against PAF-induced mortality in mice 5 hr after intravenous administration of 1 mg/Kg; format: functional
How it was run: (§3)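 Male Swiss mice given single 1 mg/kg iv dose at time 0. C-18-PAF 100 µg/kg plus propranolol 1 mg/kg injected by lateral tail vein at later times (10-40 mice/time). Deaths scored 2 h after PAF. Percentage inhibition of mortality vs vehicle (saline) controls recorded at each time.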

Mus musculus [5] = assay: Percentage of inhibition by the compound against PAF-induced mortality in mice 3 hr after intravenous administration of 1 mg/Kg; format: functional; how it was run: as §3
Canis familiaris [6] = assay: Inhibition of PAF-induced platelet aggregation in whole blood obtained after 6 hr from dog injected with an intravenous dose of 1 mg/Kg of compound; format: functional, Canis lupus familiaris; how it was run: as §1
Mus musculus [7] = assay: Percentage of inhibition by the compound against PAF-induced mortality in mice 7 hr after intravenous administration of 1 mg/Kg; format: functional; how it was run: as §3
Mus musculus [8] = assay: Compound after an intravenous dose of 0.03 mg/Kg was tested for the inhibition of PAF-induced mortality in mice; format: functional; how it was run: as §2
Mus musculus [9] = assay: Compound after an intravenous dose of 0.01 mg/Kg was tested for the inhibition of PAF-induced mortality in mice; format: functional; how it was run: as §2

SMILES	Inhibition (Canis familiaris [1]) [%]	ED50 (Mus musculus [2]) [µg/kg]	ED50 (Mus musculus [3]) [mg/kg]	pIC50 (Oryctolagus cuniculus)	ED50 (Rattus norvegicus) [mg/kg]	inhibition in vivo at 1 mg/kg (Mus musculus [4]) [%]	inhibition in vivo at 1 mg/kg (Mus musculus [5]) [%]	Inhibition (Canis familiaris [6]) [%]	inhibition in vivo at 1 mg/kg (Mus musculus [7]) [%]	inhibition in vivo at 0.03 mg/kg (Mus musculus [8]) [%]	inhibition in vivo at 0.01 mg/kg (Mus musculus [9]) [%]
Cc1ncccc1C(C#N)N1CCN(C(=O)CNC(c2ccccc2)c2ccccc2)CC1 (configuration not stated)	39	9	0.3	7.40	0.021	15	30	–	–	–	–
Cc1nc2cnccc2n1CC1CCN(C(=O)CC(c2ccccc2)c2ccccc2)CC1	100	0.8	0.092	8.12	–	100	100	100	100	–	–
N#CC(c1cccnc1)C1CCN(C(=O)CNC(c2ccccc2)c2ccccc2)CC1 (configuration not stated)	–	–	2.6	7.62	0.03	–	–	–	–	–	–
CCOC[C@@H](NC(=O)N1CCC(Cn2c(C)nc3cnccc32)CC1)c1ccccc1	–	10	1	7.77	–	–	–	–	–	–	–
CCOC(=O)[C@H](NC(=O)N1CCC(Cn2c(C)nc3cnccc32)CC1)c1ccccc1	–	20	> 1	6.82	0.069	–	–	–	–	–	–
Cc1nc2cnccc2n1CC1CCN(C(=O)CC(O)(c2ccccc2)C(F)(F)F)CC1 (configuration not stated)	–	2.9	0.032	7.44	–	90	–	–	70	–	–
CCOC(=O)C(CC(=O)N1CCC(Cn2c(C)nc3cnccc32)CC1)c1ccccc1 (configuration not stated)	–	–	–	7.92	0.17	–	–	–	–	45	–
Cc1nc2cnccc2n1CC1CCN(C(=O)CNC(c2ccccc2)c2ccccc2)CC1	–	4.1	1	7.89	0.067	–	–	–	–	–	–
CCOC(=O)[C@H](CC(C)C)NC(=O)N1CCC(Cn2c(C)nc3cnccc32)CC1	–	2.7	> 1	7.92	0.03	–	–	–	–	–	–
Cc1nc2cnccc2n1CC1CCN(C(=O)N[C@H](C)c2ccccc2)CC1	100	4.7	1	7.89	–	56	–	77	22	–	–
Cc1nc2cnccc2n1CC1CCN(C(=O)CC(C)c2ccccc2)CC1 (configuration not stated)	–	3	1	7.92	–	–	–	–	–	–	–
COc1ccccc1CCC(=O)N1CCC(Cn2c(C)nc3cnccc32)CC1	–	3.3	> 1	7.82	0.045	–	–	–	–	–	–
Cc1nc2cnccc2n1CC1CCN(C(=O)C=C(c2ccccc2)c2ccccc2)CC1	–	3.7	> 1	6.62	0.011	–	–	–	–	–	–
Cc1nc2cnccc2n1CC1CCN(C(=O)CCc2ccccc2)CC1	–	13	> 1	7.22	> 5	–	–	–	–	–	–
Cc1nc2cnccc2n1CC1CCN(S(=O)(=O)CC(C)(C)c2ccccc2)CC1	–	–	> 1	8.21	0.087	–	–	–	–	–	50
COc1ccccc1N(C)CC(=O)N1CCC(Cn2c(C)nc3cnccc32)CC1	100	6.6	> 1	7.85	0.063	90	–	87	70	–	–
Cc1nc2cnccc2n1CC1CCN(C(=O)CC(O)(c2ccccc2)c2ccccc2)CC1	–	30	0.03	6.19	0.013	–	–	–	–	–	–

SMILES	Inhibition (Canis familiaris [1]) [%]	ED50 (Mus musculus [2]) [µg/kg]	ED50 (Mus musculus [3]) [mg/kg]	pIC50 (Oryctolagus cuniculus)	ED50 (Rattus norvegicus) [mg/kg]	inhibition in vivo at 1 mg/kg (Mus musculus [4]) [%]	inhibition in vivo at 1 mg/kg (Mus musculus [5]) [%]	Inhibition (Canis familiaris [6]) [%]	inhibition in vivo at 1 mg/kg (Mus musculus [7]) [%]	inhibition in vivo at 0.03 mg/kg (Mus musculus [8]) [%]	inhibition in vivo at 0.01 mg/kg (Mus musculus [9]) [%]
CC/C(=C\C(=O)N1CCC(Cn2c(C)nc3cnccc32)CC1)c1ccccc1	–	–	> 1	7.89	0.0054	–	–	–	–	50	–
Cc1nc2cnccc2n1CC1CCN(C(=O)OCC2(c3ccccc3)CC2)CC1	–	12	> 1	7.46	–	–	–	–	–	–	–
Cc1nc2cnccc2n1CC1CCN(C(=O)NC2(c3ccccc3)CC2)CC1	–	2	0.3	7.77	–	–	–	–	–	–	–
CCCC(CC(=O)N1CCC(Cn2c(C)nc3cnccc32)CC1)c1ccccc1 (configuration not stated)	–	10	1	7.96	–	–	–	–	–	–	–
CCOC(=O)[C@@H](NC(=O)N1CCC(Cn2c(C)nc3cnccc32)CC1)c1ccccc1	–	–	> 1	7.80	0.061	–	–	–	–	–	50
Cc1nc2cnccc2n1CC1CCN(C(=O)NC(c2ccccc2)c2ccccc2)CC1	–	> 30	> 1	8.09	0.14	–	–	–	–	–	–
COC(=O)NC(CC(=O)N1CCC(Cn2c(C)nc3cnccc32)CC1)c1ccccc1 (configuration not stated)	–	2.7	0.1	7.92	0.035	–	–	–	–	–	–
Cc1nc2cnccc2n1C1CCN(C(=O)CC(c2ccccc2)c2ccccc2)CC1	–	–	> 3	7.00	0.41	–	–	–	–	–	–
Cc1nc2cnccc2n1CC1CCN(C(=O)CC(C)(C)c2ccccc2)CC1	100	2.7	1	8.17	–	88	–	100	50	–	–
Cc1nc2cnccc2n1CC1CCN(C(=O)CC(C)(O)c2ccccc2)CC1 (configuration not stated)	59	2.9	1	8.16	–	80	–	43	60	–	–
Cc1nc2cnccc2n1CC1CCN(C(=O)CN(C)c2ccccc2)CC1	–	> 30	> 1	7.64	0.31	–	–	–	–	–	–
Cc1nc2cnccc2n1CC1CCN(C(=O)N[C@@H](C)c2ccccc2)CC1	–	–	> 1	7.39	0.21	–	–	–	–	45	–
COC/C(=C\C(=O)N1CCC(Cn2c(C)nc3cnccc32)CC1)c1ccccc1	–	7.9	> 1	7.74	0.022	–	–	–	–	–	–
COC(=O)NC(CC(=O)N1CCC(n2c(C)nc3cnccc32)CC1)c1ccccc1 (configuration not stated)	–	–	–	5.89	0.56	–	–	–	–	–	–
COC(=O)NC(CC(=O)N1CCN(C(C#N)c2cccnc2C)CC1)c1ccccc1 (configuration not stated)	–	5.5	0.044	7.39	0.015	–	–	–	–	–	–
Cc1nnc2n1-c1sc(CCC(=O)N3CCOCC3)cc1C(c1ccccc1Cl)=NC2 [APAFANT]	100	84	1.24	7.04	0.17	27	55	55	31	–	–
CCOC(=O)[C@H](CC(C)C)N(C)S(=O)(=O)c1ccc(Cn2c(C)nc3cnccc32)cc1 [LEXIPAFANT]	100	2.1	0.11	8.44	0.0037	95	100	100	56	–	–
